# Experiments:
# CCRF-CEM = test: In vitro growth inhibitory activity in the human CCRF-CEM leukemia cell line.; type: functional, cell-based
# Outline: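 CCRF-CEM human leukemia cells in log phase, 4.8 × 10⁴ cells per 2 mL well. Medium was RPMI-1640 with 10% dialyzed FBS and 25 mM HEPES. Compounds were serially diluted 1:3 in DMSO and added to duplicate wells, with DMSO-only controls, at 0.5% final DMSO. Cells were exposed 72 h at 37 °C in humidified 5% CO₂, then counted. IC50 in nM.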
# Mus musculus [1] = test: In vivo antitumor activity against murine pancreatic adenocarcinoma and measured as % weight loss on a schedule of 3-9 days and at a total dose of 42 mg/kg; type: functional
# Outline: (§1)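 Mice bearing drug-sensitive murine pancreatic adenocarcinoma Panc-03 were dosed on the listed days at the listed total doses. Dosing solutions were made in water from stock solutions and injected within 20 min. Chlorohydrin solutions were acidified with 0.05% citric acid. Tolerance was recorded as body weight loss and number of deaths.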
# Mus musculus [2] = test: In vivo antitumor activity against murine pancreatic adenocarcinoma and measured as number of deaths on a schedule of 3-9 days and at a total dose of 42 mg/kg; type: ADME, organism-based; set-up: dose 42 mg/kg; outline: as §1
# Mus musculus [3] = test: In vivo antitumor activity against murine pancreatic adenocarcinoma and measured as % weight loss on a schedule of 3-10 days and at a total dose of 32 mg/kg; type: functional; outline: as §1
# Mus musculus [4] = test: In vivo antitumor activity against murine pancreatic adenocarcinoma and measured as number of deaths on a schedule of 3-10 days and at a total dose of 32 mg/kg; type: ADME, organism-based; set-up: dose 32 mg/kg; outline: as §1
# Mus musculus [5] = test: Ratio of the median tumor weight in the treatment group over the median tumor weight in the control group on a schedule of 3-10 days and at a total dose of 32 mg/kg; type: functional
# Outline: (§2)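 Panc-03 murine pancreatic adenocarcinoma in mice, with injectable solutions prepared in water from stock and given within 20 min; chlorohydrins were acidified with 0.05% citric acid. %T/C is median tumor weight of the treated group over that of the control group × 100, calculated when control median tumor weight reaches 1 g. T/C ≤ 42% is taken as significant activity.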
# Mus musculus [6] = test: Ratio of the median tumor weight in the treatment group over the median tumor weight in the control group on a schedule of 3-9 days and at a total dose of 42 mg/kg; type: functional; outline: as §2
SMILES,IC50 (CCRF-CEM) [pM],other results
COc1ccc(C[C@H]2NC(=O)/C=C/C[C@@H]([C@H](C)[C@@H](O)[C@@H](Cl)c3ccc(CNCCN)cc3)OC(=O)[C@H](CC(C)C)OC(=O)C(C)(C)CNC2=O)cc1Cl,92,
COc1ccc(C[C@H]2NC(=O)/C=C/C[C@@H]([C@H](C)/C=C/c3cccc(C)c3)OC(=O)[C@H](CC(C)C)OC(=O)C(C)(C)CNC2=O)cc1Cl,25000,
COc1ccc(C[C@H]2NC(=O)/C=C/C[C@@H]([C@H](C)[C@H]3O[C@@H]3c3ccccc3)OC(=O)[C@H](CC(C)C)OC(=O)C(C)(C)CNC2=O)cc1Cl [CRYPTOPHYCIN 52],22,Weight loss (Mus musculus [1]): -9.6%; Death (Mus musculus [2]): 3; Weight loss (Mus musculus [3]): 1.6%; Death (Mus musculus [4]): 0; T/C (Mus musculus [5]): 3%; T/C (Mus musculus [6]): 1%
COc1ccc(C[C@H]2NC(=O)/C=C/C[C@@H]([C@H](C)/C=C/c3ccc(C)c(C)c3)OC(=O)[C@H](CC(C)C)OC(=O)C(C)(C)CNC2=O)cc1Cl,70000,
COc1ccc(C[C@H]2NC(=O)/C=C/C[C@@H]([C@H](C)[C@H]3O[C@@H]3c3cc(C)ccc3C)OC(=O)[C@H](CC(C)C)OC(=O)C(C)(C)CNC2=O)cc1Cl,2000,
COc1ccc(C[C@H]2NC(=O)/C=C/C[C@@H]([C@H](C)[C@H]3O[C@@H]3c3ccc(C)c(C)c3)OC(=O)[C@H](CC(C)C)OC(=O)C(C)(C)CNC2=O)cc1Cl,50,
CNCC(=O)NCc1ccc([C@H](Cl)[C@H](O)[C@@H](C)[C@@H]2C/C=C/C(=O)N[C@H](Cc3ccc(OC)c(Cl)c3)C(=O)NCC(C)(C)C(=O)O[C@@H](CC(C)C)C(=O)O2)cc1,40,
COC(=O)c1ccc([C@H](Cl)[C@H](O)[C@@H](C)[C@@H]2C/C=C/C(=O)N[C@H](Cc3ccc(OC)c(Cl)c3)C(=O)NCC(C)(C)C(=O)O[C@@H](CC(C)C)C(=O)O2)cc1,37,
COc1ccc(C[C@H]2NC(=O)/C=C/C[C@@H]([C@H](C)[C@@H]3O[C@H]3c3ccc(CO)cc3)OC(=O)[C@H](CC(C)C)OC(=O)C(C)(C)CNC2=O)cc1Cl,290,
COc1ccc(C[C@H]2NC(=O)/C=C/C[C@@H]([C@H](C)[C@@H](O)[C@@H](Cl)c3ccc(CNC(=O)CN(C)C(=O)OC(C)(C)C)cc3)OC(=O)[C@H](CC(C)C)OC(=O)C(C)(C)CNC2=O)cc1Cl,20,
COc1ccc(C[C@H]2NC(=O)/C=C/C[C@@H]([C@H](C)/C=C/c3cc(C)ccc3C)OC(=O)[C@H](CC(C)C)OC(=O)C(C)(C)CNC2=O)cc1Cl,440000,
COc1ccc(C[C@H]2NC(=O)/C=C/C[C@@H]([C@H](C)[C@H]3O[C@@H]3c3ccc(CC(=O)O)cc3)OC(=O)[C@H](CC(C)C)OC(=O)C(C)(C)CNC2=O)cc1Cl,790,
COc1ccc(C[C@H]2NC(=O)/C=C/C[C@@H]([C@H](C)/C=C/c3ccc(CO)cc3)OC(=O)[C@H](CC(C)C)OC(=O)C(C)(C)CNC2=O)cc1Cl,790,
COc1ccc(C[C@H]2NC(=O)/C=C/C[C@@H]([C@H](C)/C=C/c3csc(C)n3)OC(=O)[C@H](CC(C)C)OC(=O)C(C)(C)CNC2=O)cc1Cl,460000,
COc1ccc(/C=C/[C@@H](C)[C@@H]2C/C=C/C(=O)N[C@H](Cc3ccc(OC)c(Cl)c3)C(=O)NCC(C)(C)C(=O)O[C@@H](CC(C)C)C(=O)O2)cc1,12000,

# From ChEMBL document CHEMBL1145831 (J Med Chem, 2003)
